Data set [1] has as its system Plasma. In words: AUC (0 to 24 hrs) in plasma of urinary tract infection C3H/HeN mouse model assessed as Sodium3'-Chloro-4'-(alpha-D-mannopyranosyloxy)-biphenyl-4-carboxylate level at 50 mg/kg, po administered as single dose measured after 6 hrs by LC-MS analysis. The following applies: in vivo. Type of data set: ADME, organism-based. Set-up: time < 24 hr, dose 50 mg/kg, route oral. The essentials:
(§1)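 Female C3H/HeN mice (19-25 g) given a single 50 mg/kg oral dose by gavage. Compound dissolved in DMSO, then diluted in 1% Tween-80/PBS to a suspension. Blood and urine (10 μL) sampled at 6 min, 30 min, 1, 2, 4, 6, 8 and 24 h. Proteins precipitated with methanol, then LC-MS; for the prodrug, both ester and carboxylate metabolite measured; n=6.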

The target of data set [2] is Type 1 fimbrin D-mannose specific adhesin (Escherichia coli K-12, UniProt P08191). In words: Competitive inhibition of His-tagged FimH carbohydrate recognizing domain expressed in Escherichia coli HM125 using ABTS-substrate after 3 hrs by […] assay. In outline:
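FimH-CRD-Th-6His from E. coli HM125 coated at 10 μg/mL overnight at 4 °C and blocked with 3% BSA. 4-fold compound dilutions in HEPES buffer pH 7.4 (5% DMSO) plus streptavidin-peroxidase TM-PAA polymer, 3 h at 25 °C. ABTS developed 4 min and read at 415 nm. Duplicates; heptyl mannoside reference on each plate.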

Data set [3] has as its target Type 1 fimbrin D-mannose specific adhesin (Escherichia coli K-12) (UniProt P08191). In words: Ratio IC50 for compound to IC50 for n-heptyl R-D-mannopyranoside for His-tagged FimH expressed in Escherichia coli HM125. The essentials: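 FimH-CRD-Th-6His (10 μg/mL) coated overnight at 4 °C in 20 mM HEPES, 150 mM NaCl, 1 mM CaCl2, pH 7.4, then blocked with 3% BSA. 4-fold compound dilutions in 5% DMSO competed with streptavidin-peroxidase TM-PAA polymer for 3 h at 25 °C. ABTS read at 415 nm, duplicates. IC50 divided by the IC50 of the heptyl mannoside reference run on the same plate.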

Data set [4] is described as follows: Lipophilicity, log D at pH 7.4 by miniatured shake flask method. It counts as physicochemical. The following applies: buffer. In outline:
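Octanol-saturated 0.1 M phosphate pH 7.4 containing analyte at 1 μM, overlaid with octanol at two volume ratios, three wells each. Shaken 2 h at 25 °C, then centrifuged; aqueous phase measured by LC-MS. log D computed from depletion. Accepted when the ratio means agree within 0.1.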

The nature of data set [5]: Permeability of the compound assessed as membrane retention by PAMPA method. Type of data set: ADME. In outline:
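PAMPA with GIT-0 lipid, donor analyte 50 μM at pH 5.0, 6.2 and 7.4 in quadruplicate, 16 h undisturbed incubation. Donor and acceptor quantified by UV and LC-MS.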

Data set [6] is described as follows: Apparent permeability across human Caco2 cells after 120 mins by HPLC analysis. Type of data set: ADME, cell-based. The following applies: Caco-2. In outline:
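Caco-2 cells at passage 60-65 seeded on Transwells and used on days 19-21 in DMEM without pyruvate/phenol red. Only monolayers with TEER >300 Ωcm2 before and after were kept. Apical dosing from 10 mM stock, shaken at 250 rpm. Basolateral samples at 5-120 min by HPLC; Papp = (dQ/dt)/(A·c0). Triplicates.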

Data set [7] is described as follows: Thermodynamic solubility of the compound at pH 6.5 after 24 hrs by LC-MS analysis. It counts as physicochemical. The following applies: buffer, read-out: Therm_solubility. The essentials:
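1 mg solid in 250 μL 50 mM phosphate pH 6.5, sonicated 15 min, shaken 2 h at 25 °C, left 24 h. pH measured, then filtered and diluted; concentration determined by LC-MS.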

Data set [8] can be described thus: Stability of the compound in simulated gastrointestinal fluid assessed as compound remaining after 2 hrs by LC-MS analysis. It counts as physicochemical. The conditions noted are these: read-out: Stability.
The nature of data set [9]: Stability of the compound in simulated intestinal fluid assessed as compound remaining after 2 hrs by LC-MS analysis. Type of data set: physicochemical. The following applies: read-out: Stability. In outline:
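Simulated intestinal fluid (phosphate, NaOH, pancreatin, pH 6) at 37 °C, compound at 10 μM, 500 rpm. Samples at 0-120 min MeCN-quenched; LC-MS as % remaining versus initial.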

The subject of data set [10] is Liver. Description: Metabolic stability of the compound in mouse liver microsomes assessed as degradation by carboxylesterase at 2 uM by LC-MS analysis. Type of data set: ADME, Microsome. In outline: (§2)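 Pooled male mouse liver microsomes (0.25 mg/mL) with 2 μM compound in 0.1 M TRIS pH 7.4 and 2 mM MgCl2 at 37 °C. Samples at 0, 1, 3, 6 and 15 min quenched in cold MeCN; LC-MS as % remaining. The inhibitor arm used microsomes pre-incubated 5 min with 1 mM BNPP.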
In general terms: Microsomes from liver hold many membrane-bound enzymes, among them those of drug oxidation.

Data set [11] has as its system Liver. In words: Metabolic stability of the compound in mouse liver microsomes assessed as degradation by carboxylesterase at 2 uM by LC-MS analysis in presence of CES inhibitor BNPP. It counts as ADME, Microsome. In outline:
as §2

The nature of data set [12]: Plasma protein binding in human by miniatured equilibrium dialysis method. It counts as ADME, cell-free. The conditions noted are these: read-out: PPB (converted). The essentials:
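Human plasma adjusted to pH 7.5 with analyte at 10 μM, dialysed against 0.1 M phosphate pH 7.5 (MWCO 12-14 K) for 5 h at 37 °C in triplicate. Compartments MeCN-precipitated and measured by LC-MS; fb = 1 − cbuffer/cplasma.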
For orientation: In equilibrium dialysis free small molecules cross a membrane that holds back macromolecules.

Data set [13] can be described thus: AUC (0 to 24 hrs) in plasma of urinary tract infection C3H/HeN mouse model at 50 mg/kg, po administered as single dose measured after 6 hrs by LC-MS analysis. Set-up: time < 24 hr, dose 50 mg/kg, route oral. Type of data set: ADME, organism-based. In outline:
as §1

The nature of data set [14]: AUC (0 to 24 hrs) in urine of urinary tract infection C3H/HeN mouse model at 50 mg/kg, po administered as single dose measured after 6 hrs by LC-MS analysis. It counts as ADME, organism-based. Set-up: time < 24 hr, dose 50 mg/kg, route oral. In outline:
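Female C3H/HeN mice (19-25 g) gavaged once at 50 mg/kg. Compound dissolved in DMSO and diluted in 1% Tween-80/PBS as a suspension, or given in 200 μL PBS. Blood and urine sampled at 6 min to 24 h, methanol-precipitated, and analysed by LC-MS. For the prodrug, both parent and carboxylate metabolite were measured.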

The nature of data set [15]: AUC (0 to 24 hrs) in urine of urinary tract infection C3H/HeN mouse model assessed as Sodium3'-Chloro-4'-(alpha-D-mannopyranosyloxy)-biphenyl-4-carboxylate level at 50 mg/kg, po administered as single dose measured after 6 hrs by LC-MS analysis. Type of data set: ADME, organism-based. Set-up: time < 24 hr, dose 50 mg/kg, route oral. The conditions noted are these: in vivo. The essentials:
as §1

pIC50: −log10 of the molar value. Converted amounts (≈) assume the structure as drawn.

These results are taken from ChEMBL document CHEMBL1799951, “FimH antagonists for the oral treatment of urinary tract infections: from design and synthesis to in vitro and in vivo evaluation” (J Med Chem, 2010).

Type 1 fimbrin D-mannose specific adhesin, sequence (P08191 whole entry, the tested form may be a part): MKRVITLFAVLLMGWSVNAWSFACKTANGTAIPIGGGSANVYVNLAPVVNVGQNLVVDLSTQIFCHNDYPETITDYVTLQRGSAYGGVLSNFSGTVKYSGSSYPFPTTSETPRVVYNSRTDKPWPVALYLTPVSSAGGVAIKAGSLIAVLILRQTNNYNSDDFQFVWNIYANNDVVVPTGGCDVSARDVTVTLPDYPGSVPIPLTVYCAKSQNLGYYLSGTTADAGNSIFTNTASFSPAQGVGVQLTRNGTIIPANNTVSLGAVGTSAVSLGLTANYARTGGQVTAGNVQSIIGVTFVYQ
Type 1 fimbrin D-mannose specific adhesin (Escherichia coli K-12), sequence (P08191 whole entry): as the sequence (P08191 whole entry, the tested form may be a part) above

For orientation: AUC means concentration integrated over time. For orientation: pIC50 means the negative decadic logarithm of the IC50, by convention in mol/L. Usually logD stands for lipophilicity at a set pH, counting ionised and neutral species. A low value points to a more hydrophilic compound. A word on the Papp: it is a coefficient for how fast a substance crosses the barrier. The term AUC(0-t) denotes the area under the concentration-time curve up to a stated or last time point. Read a low AUC(0-t) as low exposure. As to `COC(=O)c1ccc(-c2ccc(O[C@H]3O[C@H](CO)[C@@H](O)[C@H](O)[C@@H]3O)c(Cl)c2)cc1`, the exposure (AUC) in data set [1] was 2100 ng·h/mL; in data set [15], 21690 ng·h/mL. In addition, in data set [2], the pIC50 was 8.32. In [3], the Ratio IC50 was 0.06. The same molecule had a logD in data set [4] of 2.32. For the same molecule, the permeability in data set [5] is listed as 41%. Besides, in data set [6], the Papp at 2 h is 2.05 ×10⁻⁶ cm/s. Moreover, in data set [7], the solubility thermodynamic at 24 h was 11.9 µg/mL (≈ 28 µM). In addition, the remaining at 2 h in [8] and in data set [9] was 80% in each case. For the same molecule, the Stability result in [10] is given as “Unstable”; in data set [11] it was “Stable”. Further, the fraction unbound in [12] was 0.06. The values for the area under the curve AUC(0-t) at 24 h in data set [13] and in data set [14] were 1020 ng·h/mL and 1890 ng·h/mL, respectively.
